Data published in the EternaBench riboswitch data.

Tested on: MS2 coat protein
Assay: apparent Kd, MS2 coat protein; higher = weaker binding; RNA-MaP array
Procedure, shortened: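 Binding of fluorescently labeled MS2 coat protein, at 1.5 nM to 3 μM and room temperature, was measured with or without input ligand on designed RNAs transcribed on an Illumina sequencing chip from sequenced DNA templates. Apparent Kd was defined as the median of per-cluster binding-curve fits. No design measured on fewer than 10 clusters was kept.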

[1] = designed as: ON switch for flavin mononucleotide, no ligand
[2] = ligand present: flavin mononucleotide, designed as: ON switch for flavin mononucleotide
[3] = designed as: OFF switch for flavin mononucleotide, no ligand
[4] = ligand present: flavin mononucleotide, designed as: OFF switch for flavin mononucleotide
[5] = designed as: ON switch for tryptophan, no ligand
[6] = ligand present: tryptophan, designed as: ON switch for tryptophan

Sequence	apparent Kd [3] [µM]	apparent Kd [4] [µM]	also measured
AAGACGGUUCAGAAGGUCUCUAAGCAGGUUACAGAAGGAUAUGAUGCGGACACAUGAGGAUCACCCAUGUUCUAGGGUACCCUA			apparent Kd [1]: 0.0221 µM; apparent Kd [2]: 0.019 µM
UUUACGAACGUGGAAAUACAUGAGGAUCACCCAUGUCAAUUGUAGGAUAUCCGGCUCAAAGAAAUGGAGAAGGACAACGACUCC			apparent Kd [1]: 0.0134 µM; apparent Kd [2]: 0.0127 µM
AAACAAGUAGGAUAUACAUGAGGAUCACCCAUGUAUUGUGAGGAUAGUACUGUACCAUGUAGAAGGACUCCGGA	0.0107	0.00912	
UAGUAACAUGAGGAUCACCCAUGUCCGGAUACCAGACAUAUACCAGUCCCUUGGCAGCCGCCAGUUAAAAUCUAACACAAAAGUU			apparent Kd (designed as: ON switch for theophylline, no ligand): 0.0462 µM; apparent Kd (ligand present: theophylline, designed as: ON switch for theophylline): 0.0215 µM
GUGUUACAUGAGGAUCACCCAUGUGUCUGAUGUCAAGGAUAUGACUCUUCCUUCACAAAGUCAGAAGGUGAUAUCA			apparent Kd [1]: 0.0663 µM; apparent Kd [2]: 0.0128 µM
GGCGACAUGAGGAUCACCCAUGUGACACCUCGAGGACCGGUACGGCCGCCACUCGUAACCUGCACUAUAGCUACCACGAUUAGCC			apparent Kd [5]: 0.193 µM; apparent Kd [6]: 0.0424 µM
UGCGGCGAAGGAUAUUGACCAAAACACAUGAGGAUCACCCAUGUACUCAUAACAUGCUAACAAGAAGGUCGCGUAA	0.0159	0.0138	
GUAGGUUGCCAAGGAUAUGCGGGUACUCUUCCGAAACAUGAGGAUCACCCAUGUACUCUCCUGUAGCAGAAGGUGGCUUGGUGA	0.493	0.269	
CGAGCAAGAGGAUAUACGAAGACGGUAUGAGUCAACCUCAAACAUGAGGAUCACCCAUGUAGAAGGCUUCUCAU	0.00746	0.00974	
CGUGAUACUGGUAUACUCUGAAGAUCAAUUCGAGGACCGGUACGGCCGCCACUCGUUAGUAGACAUGAGGAUCACCCAUGUUAGU			apparent Kd (designed as: OFF switch for tryptophan, no ligand): 0.02 µM; apparent Kd (ligand present: tryptophan, designed as: OFF switch for tryptophan): 0.0225 µM
AGCAUCGCAGGAUAUACAUGAGGAUCACCCAUGUAAAAUAACAAACUUGAACCUGCAAGUAGAAGGGCGUAACG	0.00831	0.00787	
CAACUAAAGGAGAAGGCUAACAUGAGGAUCACCCAUGUCCGCGUGUCCGCUUAUAAUGCGCGCAUAGAGGAUAUCCCAAGUUUA			apparent Kd [1]: 0.0214 µM; apparent Kd [2]: 0.0136 µM
UCUGUGAUUCAAGGAUAUAAGUCGAGUGCUUGCUUAGAAGGUGACGAACAUGAGGAUCACCCAUGUGCUUUAUUCUUAUGCAUC	0.0293	0.0256	
CAAGUCGGCAAGGAUAUGAAACGUAUUACAGAUUCAGAAGGUGCUACAUGAGGAUCACCCAUGUGGUCAAUACC	0.00676	0.0131	
GUUUCCUCAGGAUAUUACUGCCGGGACAUGAGGAUCACCCAUGUGGCCUCCGUAAGGCUAUAAGAAGGGAGGCGUC	0.111	0.157	
GAACAUGAGGAUCACCCAUGUGCUAUUGGGAAUCGCGCUACAUAGGAUAUAGAGGCGACUGUACUCUAGAAGGAUGCUAGUUUC	0.0383	0.0377	
UAAGCACAUGAGGAUCACCCAUGUAAGGAUAUCCGAUCAUGCAAUCCGGAGAUCACAAGGAGAAGGUACAUGCA	0.0296	0.0333	
UAGAUCCCAGUCAGGAUAUCCAGGGAGAAUAGGAGGGAGAAGGGACAUGAGGAUCACCCAUGUAUGCGACUACC	0.00791	0.00892	
GUAUUCAUGACGGCCGCCACUGCAAGCCUCCUCAUGGCAGAUUGACAUGAGGAUCACCCAUGUCUCAGGACCGGGUCUGGCAUCC			apparent Kd [5]: 0.188 µM; apparent Kd [6]: 0.171 µM
AGACAUGAGGAUCACCCAUGUUUGUGUAUCUGACCGCGCACUAGAAGGGAUUGGACAACUUACUAUCAGGAUAUAGACAACGGU			apparent Kd [1]: 0.0084 µM; apparent Kd [2]: 0.00695 µM
UAUUGGAUAGGAUAUACAUGAGGAUCACCCAUGUUUUCAUUGGACGAGGACGCUCUUCGUAGAAGGAUCGGCUA	0.0108	0.0102	
UAUGUAUAGAAGGAUAUCUAAUUACGCCCGAUAAGAGAAGGUCUGACAUGAGGAUCACCCAUGUUAUGGGAGGC	0.0181	0.0233	
GAAGACAUGAGGAUCACCCAUGUUACACACCGAGGACCGGUACGGCCGCCACUCGUAGGCCCUCGGCUCACCUGAGAUCCGCAUC			apparent Kd [5]: 0.0238 µM; apparent Kd [6]: 0.0226 µM
GUCCUACAUGAGGAUCACCCAUGUGGUCGUGGUAUAGGAUAUUAGGACUUUGUAAUCAGUUAAGAAGGAUAUCACU			apparent Kd [1]: 0.0601 µM; apparent Kd [2]: 0.0174 µM
GUCGUAGGCUAAGGAUAUAGUGAAAGAGUGAAGGCCUGAUCAGACAUGAGGAUCACCCAUGUGAACUAGAAGGUAGGCAAGGCU	0.0135	0.0125	
AUGUAGAAUCUAGGAUAUGCGAGAAACUGCGAAGCAGAAGGAGACUUGUACAUGAGGAUCACCCAUGUCCCGGGCGUCCCAACU	0.0177	0.0242	
GGGCCACCUCUAACAUGAGGAUCACCCAUGUUCGUCGGUUCCGAGGAUAUGUCUAGACGUAACGGACAGAAGGCGGUCCGGCUG	0.0262	0.081	
